Activity calls are given as the source filed them.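 Rule for the calls: active = IC50 of 1 µM or lower against any of the four tested PAD enzyme isoforms; inactive = the rest, IC50 above 1 µM everywhere.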
Experiments:
Test in all cases: inhibition of PAD isozymes 1-4 – biochemical, colorimetric, BAEE substrate, recombinant PAD1-4, selectivity assay for PAD4 inhibitor project, late-stage follow-up (AID 588484)
[1] = target: Protein-arginine deiminase type-1 (Homo sapiens) (UniProt Q9ULC6); details: recombinant PAD1-4, BAEE citrullination, colorimetric absorbance; PAD1
Sequence of Protein-arginine deiminase type-1 (Homo sapiens) (Q9ULC6 whole entry, looked up): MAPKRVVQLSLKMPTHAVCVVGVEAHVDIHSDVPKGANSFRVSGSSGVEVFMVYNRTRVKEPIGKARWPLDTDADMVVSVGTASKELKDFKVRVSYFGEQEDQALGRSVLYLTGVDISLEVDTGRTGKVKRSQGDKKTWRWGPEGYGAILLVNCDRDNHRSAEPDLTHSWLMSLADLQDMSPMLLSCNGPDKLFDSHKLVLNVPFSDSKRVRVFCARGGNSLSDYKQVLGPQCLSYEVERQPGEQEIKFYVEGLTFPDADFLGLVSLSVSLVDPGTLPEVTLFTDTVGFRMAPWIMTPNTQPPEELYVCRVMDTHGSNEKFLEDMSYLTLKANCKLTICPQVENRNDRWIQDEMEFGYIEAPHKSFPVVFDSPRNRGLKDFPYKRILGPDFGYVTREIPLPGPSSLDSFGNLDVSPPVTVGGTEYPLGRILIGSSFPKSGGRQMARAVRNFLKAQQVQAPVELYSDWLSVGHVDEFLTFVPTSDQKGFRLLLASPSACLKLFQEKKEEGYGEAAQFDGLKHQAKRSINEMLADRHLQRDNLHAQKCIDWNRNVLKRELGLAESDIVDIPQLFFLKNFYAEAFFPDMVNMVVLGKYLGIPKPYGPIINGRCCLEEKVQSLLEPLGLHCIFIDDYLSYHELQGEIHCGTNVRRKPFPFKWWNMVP
Outline: (§1)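 System: recombinant PAD2, PAD3 or PAD4 enzyme, each assayed separately. Amount: PAD2/PAD3 0.5 µM, PAD4 0.2 µM. Medium: Tris pH 7.6, CaCl2, DTT. Also added: 10 mM BAEE substrate. Schedule: 15 min pre-incubation (37 °C), 15 min reaction. Detection: citrulline absorbance, 540 nm. Repeats: duplicate measurements at each compound concentration.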

[2] = target: Protein-arginine deiminase type-2 (Homo sapiens) (UniProt Q9Y2J8); details: recombinant PAD1-4, BAEE citrullination, colorimetric absorbance; PAD2
Sequence of Protein-arginine deiminase type-2 (Homo sapiens) (Q9Y2J8 whole entry, looked up): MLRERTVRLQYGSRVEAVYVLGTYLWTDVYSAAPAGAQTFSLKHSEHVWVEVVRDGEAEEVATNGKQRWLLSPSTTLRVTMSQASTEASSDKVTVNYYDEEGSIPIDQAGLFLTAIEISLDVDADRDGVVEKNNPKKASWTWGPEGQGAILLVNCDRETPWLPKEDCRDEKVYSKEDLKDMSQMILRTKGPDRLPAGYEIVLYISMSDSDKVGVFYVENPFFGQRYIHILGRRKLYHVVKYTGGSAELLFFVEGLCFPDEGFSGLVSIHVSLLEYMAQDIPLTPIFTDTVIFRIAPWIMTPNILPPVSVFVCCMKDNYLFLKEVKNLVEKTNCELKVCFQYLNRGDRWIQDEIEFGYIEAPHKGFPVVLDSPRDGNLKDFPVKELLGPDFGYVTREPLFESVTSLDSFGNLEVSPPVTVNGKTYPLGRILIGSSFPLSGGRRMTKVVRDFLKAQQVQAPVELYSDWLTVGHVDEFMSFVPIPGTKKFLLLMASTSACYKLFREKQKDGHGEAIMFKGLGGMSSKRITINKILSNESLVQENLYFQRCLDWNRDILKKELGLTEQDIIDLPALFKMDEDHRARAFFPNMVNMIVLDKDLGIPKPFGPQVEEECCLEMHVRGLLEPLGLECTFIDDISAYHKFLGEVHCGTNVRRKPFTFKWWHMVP
Outline: as §1

[3] = target: Protein-arginine deiminase type-4 (Homo sapiens) (UniProt Q9UM07); details: recombinant PAD1-4, BAEE citrullination, colorimetric absorbance; PAD4
Sequence of Protein-arginine deiminase type-4 (Homo sapiens) (Q9UM07 whole entry, looked up): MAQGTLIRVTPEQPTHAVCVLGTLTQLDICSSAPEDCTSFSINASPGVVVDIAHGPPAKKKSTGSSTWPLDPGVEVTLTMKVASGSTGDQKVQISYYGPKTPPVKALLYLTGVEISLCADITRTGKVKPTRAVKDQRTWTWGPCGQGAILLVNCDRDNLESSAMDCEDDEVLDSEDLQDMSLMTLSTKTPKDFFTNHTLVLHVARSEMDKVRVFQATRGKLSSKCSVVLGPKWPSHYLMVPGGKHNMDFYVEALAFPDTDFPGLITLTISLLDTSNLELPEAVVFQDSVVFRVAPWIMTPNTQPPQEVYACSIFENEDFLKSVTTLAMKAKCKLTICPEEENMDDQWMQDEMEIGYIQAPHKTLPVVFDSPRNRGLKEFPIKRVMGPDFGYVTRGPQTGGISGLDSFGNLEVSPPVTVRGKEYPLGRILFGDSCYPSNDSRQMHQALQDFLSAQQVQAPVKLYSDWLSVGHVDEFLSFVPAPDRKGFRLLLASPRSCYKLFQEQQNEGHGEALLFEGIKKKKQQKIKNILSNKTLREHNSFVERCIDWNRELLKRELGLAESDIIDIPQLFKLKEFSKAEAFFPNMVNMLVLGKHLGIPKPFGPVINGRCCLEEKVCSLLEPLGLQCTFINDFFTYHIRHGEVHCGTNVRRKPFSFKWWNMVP
Outline: as §1

[4] = target: Protein-arginine deiminase type-3 (Homo sapiens) (UniProt Q9ULW8); details: recombinant PAD1-4, BAEE citrullination, colorimetric absorbance; PAD3
Sequence of Protein-arginine deiminase type-3 (Homo sapiens) (Q9ULW8 whole entry, looked up): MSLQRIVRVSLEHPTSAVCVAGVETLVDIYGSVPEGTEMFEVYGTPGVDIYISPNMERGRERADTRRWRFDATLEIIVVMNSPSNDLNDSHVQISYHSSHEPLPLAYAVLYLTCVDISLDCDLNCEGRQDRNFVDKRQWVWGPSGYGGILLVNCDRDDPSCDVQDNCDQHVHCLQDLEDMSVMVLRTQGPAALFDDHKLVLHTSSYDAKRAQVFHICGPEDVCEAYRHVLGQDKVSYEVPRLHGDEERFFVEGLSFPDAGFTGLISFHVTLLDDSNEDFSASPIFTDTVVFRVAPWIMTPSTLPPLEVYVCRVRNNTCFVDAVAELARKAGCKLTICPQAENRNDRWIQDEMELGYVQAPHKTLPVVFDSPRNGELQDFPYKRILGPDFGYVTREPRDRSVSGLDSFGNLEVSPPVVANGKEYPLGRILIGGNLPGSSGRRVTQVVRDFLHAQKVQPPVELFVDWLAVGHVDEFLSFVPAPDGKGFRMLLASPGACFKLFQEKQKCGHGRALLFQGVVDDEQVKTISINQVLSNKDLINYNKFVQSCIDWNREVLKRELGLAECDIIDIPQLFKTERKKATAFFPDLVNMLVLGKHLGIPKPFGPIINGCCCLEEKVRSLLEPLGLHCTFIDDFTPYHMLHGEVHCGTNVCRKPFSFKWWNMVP
Outline: as §1

IC50 [1]: inactive
IC50 [2]: inactive
IC50 [3]: inactive
IC50 [4]: inactive
SMILES: COC1=C(Br)C(=O)c2ncccc2C1=O
